Screens as filed in PubChem BioAssay.
PostGolgi yeast: growth inhibition of a yeast mutant, post-Golgi transport screen | post-Golgi transport phenotypic cell assay | inhibition, % at 10 µM | 0.9% of 98,000 active;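 also: yeast cells grown in 1536-well plates; yeast grown about 18 h at 30C before absorbance read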
tolC growth inh: E. coli tolC mutant growth inhibition. E. coli BW25113 tolC mutant growth, OD615. growth inhibition, % at 10 µM (by protocol). 2.2% of 65,000 active;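 active = growth inhibition at or above a cutoff equal to the mean over every tested compound plus 3 SD, cut at about 60% in these data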;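 also: growth measured after 20 h incubation at 37 °C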
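Material: E. coli BW25113 ΔtolC::kan, tolC deletion mutant strain. Measure: percent growth inhibition. Schedule: 37 °C, 20 h exposure. Doses: single-point testing at 10 µM. Signal: A615 absorbance measurement. Buffer or medium: kanamycin-containing LB broth (50 µg/mL).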
Candida biofilm: kills Candida albicans biofilms. AID 834. C. albicans biofilm + clotrimazole, Alamar Blue. inhibition, % at 6 µM. 0.14% of 85,000 active;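 active = inhibition above 20%; inactive = inhibition below 20%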;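 also: preformed 24 hr biofilms exposed to compound for 48 hr; 0% = biofilm without compound and 100% = blank killed by clotrimazole plus chlorhexidine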
Pyk2 oligo antag: blocks oligomerization of human Pyk2 in cells; Q14289; Q293 cells, Pyk2 FERM NanoBiT luminescence; hits give low values; z-score (the deposit names both 25 µM and 10 µM); 0.83% of 99,000 active; AID 1347419;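 active = Z-score of -3 or lower, scaled per plate to the spread of control and sample wells; inactive = z-score above -3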;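 also: negative z-score means lost luminescence so less FERM oligomerization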
PostGolgi ctrl: inhibits growth of the yeast control strain; 5% of 98,000 active; efflux-deficient yeast background strain, growth absorbance A615, 16 h; inhibition, % at 10 µM; AID 738
FAK blocker: blocks human focal adhesion kinase activity; Q05397; biochemical FAK kinase activity assay; inhibition, %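 (tested at 7 µM)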; 0.84% of 97,000 active; AID 727; in the data active = inhibition above about 19%;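 also: 0% = DMSO and 100% = reference compound high control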
Target sequence (Q05397 whole entry, looked up): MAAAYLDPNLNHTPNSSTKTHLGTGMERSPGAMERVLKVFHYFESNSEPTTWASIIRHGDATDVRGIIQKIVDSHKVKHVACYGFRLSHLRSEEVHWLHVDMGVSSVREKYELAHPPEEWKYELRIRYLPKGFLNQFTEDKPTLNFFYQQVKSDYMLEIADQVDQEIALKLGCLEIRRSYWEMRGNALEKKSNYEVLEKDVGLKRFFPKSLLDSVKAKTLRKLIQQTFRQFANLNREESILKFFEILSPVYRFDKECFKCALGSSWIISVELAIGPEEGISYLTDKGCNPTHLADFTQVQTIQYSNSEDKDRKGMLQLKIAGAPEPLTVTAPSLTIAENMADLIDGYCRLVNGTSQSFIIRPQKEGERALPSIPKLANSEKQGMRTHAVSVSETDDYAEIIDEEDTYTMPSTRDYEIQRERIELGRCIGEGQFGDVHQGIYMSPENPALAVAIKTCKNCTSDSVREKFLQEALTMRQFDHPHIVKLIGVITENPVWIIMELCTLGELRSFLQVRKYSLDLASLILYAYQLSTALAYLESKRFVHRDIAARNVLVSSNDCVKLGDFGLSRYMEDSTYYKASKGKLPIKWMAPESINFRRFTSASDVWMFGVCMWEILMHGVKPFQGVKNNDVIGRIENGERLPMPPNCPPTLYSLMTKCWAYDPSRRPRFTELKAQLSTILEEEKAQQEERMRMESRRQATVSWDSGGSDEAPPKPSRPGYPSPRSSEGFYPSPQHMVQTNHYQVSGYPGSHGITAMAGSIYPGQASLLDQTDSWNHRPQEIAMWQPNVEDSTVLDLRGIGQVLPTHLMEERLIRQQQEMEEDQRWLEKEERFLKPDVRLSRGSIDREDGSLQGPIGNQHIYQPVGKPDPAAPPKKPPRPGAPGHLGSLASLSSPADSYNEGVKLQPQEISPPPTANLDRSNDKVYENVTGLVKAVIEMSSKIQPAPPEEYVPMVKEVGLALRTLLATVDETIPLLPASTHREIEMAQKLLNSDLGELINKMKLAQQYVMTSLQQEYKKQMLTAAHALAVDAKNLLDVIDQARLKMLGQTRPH
An asterisk follows results filed as active; nt = not tested or not shown. Only some compounds are listed: those with a hit (about 6.9% of all), similar ones and a draw of the others. Rule as the data show it, unless noted: active = inhibition above about 30%; inactive = the rest.

SMILES	PostGolgi yeast	tolC growth inh	Candida biofilm	Pyk2 oligo antag	PostGolgi ctrl	FAK blocker
COc1ccc(S(=O)(=O)Nc2ccccc2OC)cc1C	-1	6	2	-0.19	9	2
O=C1c2ccccc2C(=O)N1CCSc1nnc(-c2ccco2)n1Cc1ccccc1	3	14	5	-1.3	37*	6
CC1=C(C(=O)OCc2ccc3c(c2)OCO3)C(c2ccccc2)NC(=O)N1 (centres undefined)	nt	37	3	-3.4*	nt	2
Cc1cc(O)c(-c2n[nH]c3c2C(c2cccc(O)c2)N(Cc2cccnc2)C3=O)cc1Cl (centres undefined)	-4	4	4	-3.9*	-7	0
CCSc1nnc(NC(=O)CSc2c(Cl)cccc2Cl)s1	-3	nt	5	-3.2*	8	3
CC(C)Oc1ccc(OCCCN2CCCCCC2)cc1	27	nt	5	-0.26	20	2
CCOC(=O)c1c(N)sc(C(O)(C(F)(F)F)C(F)(F)F)c1-c1ccc(OC)cc1OC	3	48	6	-2.9	21	-11
c1ccc(-c2ccccc2-c2nc(-c3cccnc3)no2)cc1	38*	98*	0	-2.1	34*	0
O=C(COc1ccccc1)Nc1nnc(-c2ccccc2)o1	-1	21	0	nt	3	4
O=C(CCN1C(=O)C2C3C=CC(C3)C2C1=O)NCCN1CCCc2ccccc21 (centres undefined)	-2	-2	nt	1.1	39*	1
O=C(N/N=C/c1ccc(Br)s1)c1ccccc1[N+](=O)[O-]	-7	nt	nt	-2.4	1	0
CN(C)c1cccc2c(S(=O)(=O)Nc3ccccn3)cccc12	-24	-7	4	-0.22	36*	1
Cc1noc(C)c1S(=O)(=O)N(CC(=O)N1CCCCCC1)c1ccc(C(C)C)cc1	-1	14	11	nt	32*	4
CCn1cnc2sc(C(=O)O)c(C)c2c1=O	-8	-14	4	0.83	1	-4
Cc1ccc(Cn2ccc(NC(=O)c3cc(-c4ccc(Cl)cc4)on3)n2)cc1	10	-22	nt	-0.23	11	-1
CCCCn1c(=NC(=O)c2ccco2)c(C(=O)OCC)cc2c(=O)n3ccccc3nc21	4	6	7	0.13	6	-2
Cc1cc(=O)oc(C)c1C(=O)Nc1ccc(Cl)cn1	3	nt	5	-0.79	10	0
S=C(NCc1ccco1)N1CCN(Cc2ccc(Cl)cc2Cl)CC1	8	nt	nt	0.23	32*	-3
CCOC(=O)CC(=O)CSc1nc2nc(C)cc(C)n2n1	-2	-8	6	0.3	30*	2
CCOC(=O)C(NCCCO)c1ccccc1 (centres undefined)	-3	-29	5	0.18	11	-2
O=[N+]([O-])c1cccnc1N1CCC(c2cc(-c3cccc(C(F)(F)F)c3)n[nH]2)CC1	-1	nt	6	-3.4*	21	-2
COCCCNCCOc1cc(C(C)C)ccc1C	6	-7	-2	0.07	19	1
O=C(CCn1c(=O)oc2ccccc21)Nc1nc2ccccc2s1	-4	nt	2	nt	26	-1
Cc1cc(-c2nnc3n2N=C(C(C)(C)C)CS3)n[nH]1	-1	7	8	0.22	34*	4
CCOC(=O)CN1C(=O)C(O)(CC(=O)c2ccco2)c2ccccc21 (centres undefined)	0	-8	10	-0.15	-4	-4
SMILES	PostGolgi yeast	tolC growth inh	Candida biofilm	Pyk2 oligo antag	PostGolgi ctrl	FAK blocker
CCN(CC)c1ccc(/C=C(/C#N)c2nc3ccc(C)cc3[nH]2)c(OC(C)C)c1	-7	nt	nt	-3.1*	17	3
CCOC(=O)NC(=O)/C(C#N)=N\Nc1ccc(Cl)cc1	-2	nt	3	2.4	-2	-2
O=C1c2ccccc2NC(c2cccc(F)c2)N1Cc1ccco1 (centres undefined)	-8	39	8	-0.96	6	2
COc1ccc(OC)c(NC(=O)c2nnn(Cc3ccccc3C)c2N)c1	-10	18	nt	-1.2	34*	-9
Nc1c(S(=O)(=O)c2ccccc2)c2nc3ccccc3nc2n1Cc1ccco1	-22	28	3	-1.1	30*	-4
CCCCN(Cc1ccco1)C(=O)c1cc2c(=O)[nH]c3ccc(C)cc3c2s1	0	nt	12	nt	36*	9
CN(CC(=O)N1CCN(c2ccccc2)CC1)S(=O)(=O)c1cnc[nH]1	3	-14	7	0.14	36*	0
CCn1c(CSc2nc3ccccc3s2)nnc1SCC(=O)c1ccc(O)c(O)c1	19	nt	nt	0.6	-17	2
Cc1nn2c(-c3ccccc3)c(-c3ccccc3)nc2[nH]c1=O	0	24	8	-0.54	6	nt
CCc1nc(SCc2cccnc2)c(C#N)cc1C	-2	12	2	-0.86	17	3
Cc1onc(-c2ccccc2Cl)c1C(=O)NC(=S)Nc1ccccc1C(N)=O	nt	nt	nt	0.57	nt	nt
